# Results from ChEMBL document CHEMBL1138799, “4-benzyl- and 4-benzoyl-3-dimethylaminopyridin-2(1H)-ones, a new family of potent anti-HIV agents: optimization and in vitro evaluation against clinically important HIV mutant strains” (J Med Chem, 2004).
# Tests used:
# [1] = test system: Human immunodeficiency virus 1; assay: Inhibitory activity against HIV-1 mutant strain 138K; type: functional, organism-based
# Outline: (§1)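 Mutant HIV-1 made by recombining mutant PR-RT sequence into a PR-RT-deleted HXB2 proviral clone. Serial compound concentrations plated, then virus (200 CCID50/well) and MT4 cells (30 000 cells/well; RPMI 1640, 10% FCS) added; 5 days at 37 °C, 5% CO2; viability read by MTT. EC50 = concentration giving 50% infection versus drug-free control; mock-infected cultures run in parallel for toxicity.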
# [2] = test system: Human immunodeficiency virus 1; assay: Inhibitory activity against HIV-1 double mutants strain 100I and 103N; type: functional, organism-based; outline: as §1
# [3] = test system: Human immunodeficiency virus 1; assay: Inhibitory activity against HIV-1 double mutants strain 101E and 103N; type: functional, organism-based; outline: as §1
# [4] = test system: Human immunodeficiency virus 1; assay: Inhibitory activity against HIV-1 double mutants strain 103N and 181C; type: functional, organism-based; outline: as §1
# [5] = test system: Human immunodeficiency virus 1; assay: Inhibitory activity against HIV-1 double mutants strain 227L and 106A; type: functional, organism-based; outline: as §1
# [6] = test system: Human immunodeficiency virus 1; assay: Inhibitory activity against HIV-1 mutant strain 100I; type: functional, organism-based; outline: as §1
# [7] = test system: Human immunodeficiency virus 1; assay: Inhibitory activity against HIV-1 mutant strain 101E; type: functional, organism-based; outline: as §1
# [8] = test system: Human immunodeficiency virus 1; assay: Inhibitory activity against HIV-1 mutant strain 103N; type: functional, organism-based; outline: as §1
# [9] = test system: Human immunodeficiency virus 1; assay: Inhibitory activity against HIV-1 mutant strain 179E; type: functional, organism-based; outline: as §1
# [10] = test system: Human immunodeficiency virus 1; assay: Inhibitory activity against HIV-1 mutant strain 181C; type: functional, organism-based; outline: as §1
# [11] = test system: Human immunodeficiency virus 1; assay: Inhibitory activity against HIV-1 mutant strain 188L; type: functional, organism-based; outline: as §1
# [12] = test system: Human immunodeficiency virus 1; assay: Inhibitory activity against HIV-1 mutant strain 190A; type: functional, organism-based; outline: as §1
# [13] = test system: Human immunodeficiency virus 1; assay: Inhibitory activity against HIV-1 mutant strain 190S; type: functional, organism-based; outline: as §1
# [14] = test system: Human immunodeficiency virus 1; assay: Inhibitory activity against HIV-1 mutant strain 227C; type: functional, organism-based; outline: as §1
# [15] = test system: Human immunodeficiency virus 1; assay: Inhibitory activity against wild type HIV-1 LAI cell line; type: functional, organism-based; conditions: Human immunodeficiency virus 1, LAI
# Outline: (§2)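 MT4 human T-lymphoblastoid cells were grown in RPMI 1640 with 10% fetal calf serum and antibiotics at 37 °C and 5% CO2. A compound concentration series was combined with HIV-1 LAI at 200 CCID50/well and 30 000 cells/well. Mock-infected cultures with the same concentrations were run in parallel to measure cytotoxicity. After 5 days, cell viability was read by MTT colorimetry. EC50 is the concentration giving 50% infection versus the drug-free control.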
# [16] = test system: Human immunodeficiency virus 1; assay: Selectivity index of cytotoxic activity (CC50) to inhibitory activity (IC50) relative to LAI cell line; type: functional; outline: as §2
# [17] = test system: Human immunodeficiency virus 1; assay: Inhibitory activity against HIV-1 mutant strain 106A; type: functional, organism-based; outline: as §1
Compound,IC50 [1],IC50 [2],IC50 [3],IC50 [4],IC50 [5],IC50 [6],IC50 [7],IC50 [8],IC50 [9],IC50 [10],IC50 [11],IC50 [12],IC50 [13],IC50 [14],IC50 [15],Selectivity index [16],IC50 [17]
CCc1c(C)nc(O)c(N(C)C)c1C(=O)c1cccc(C#N)c1,4 nM,30 nM,20 nM,110 nM,50 nM,10 nM,7 nM,6 nM,4 nM,40 nM,390 nM,5 nM,2 nM,220 nM,2 nM,6310,
CCc1c(C)[nH]c(=O)c(N(C)C)c1C(=O)c1cc(C)cc(C)c1,5 nM,40 nM,10 nM,150 nM,390 nM,6 nM,8 nM,10 nM,2 nM,60 nM,150 nM,10 nM,4 nM,630 nM,4 nM,2510,6 nM
CCc1c(C)nc(O)c(N(C)C)c1C(=O)c1cccc(/C(C)=C/C#N)c1,4 nM,40 nM,20 nM,200 nM,1250 nM,10 nM,8 nM,3 nM,2 nM,60 nM,390 nM,6 nM,10 nM,1250 nM,1 nM,63100,3 nM
CCc1c(C)nc(O)c(N(C)C)c1C(=O)c1cccc(CO)c1,,,,,,,,360 nM,,3870 nM,18600 nM,,,,50 nM,2940,
CCc1c(C)nc(O)c(N(C)C)c1Cc1cccc(Cl)c1,,,,,,,,40 nM,,80 nM,1580 nM,,,,5 nM,20000,
CCc1c(C)nc(O)c(N(C)C)c1C(=O)c1cccc(C(C)=O)c1,,,,,,,,120 nM,,1000 nM,10000 nM,,,,10 nM,3160,
CCc1c(C)nc(O)c(N(C)C)c1C(=O)c1cccc(Br)c1,5 nM,70 nM,70 nM,970 nM,100 nM,20 nM,10 nM,20 nM,5 nM,150 nM,790 nM,7 nM,3 nM,260 nM,2 nM,12600,
C/C=C/c1cccc(C(=O)c2c(CC)c(C)nc(O)c2N(C)C)c1,,,,,,,,150 nM,,390 nM,390 nM,,,,5 nM,10000,
CCc1c(C)nc(O)c(N(C)C)c1Cc1ccccc1,,,,,,,,200 nM,,500 nM,7940 nM,,,,4 nM,25100,
CCc1c(C)nc(O)c(N(C)C)c1Cc1cc(F)cc(F)c1,,,,,,,,30 nM,,100 nM,500 nM,,,,10 nM,7940,
CCc1c(C)nc(O)c(N(C)C)c1C(=O)c1cc(Br)cs1,,,,,,,,100 nM,,630 nM,10000 nM,,,,3 nM,10000,
CCc1c(C)nc(O)c(N(C)C)c1C(=O)c1cccc(C=O)c1,,,,,,,,120 nM,,1250 nM,10000 nM,,,,8 nM,2510,
CCc1c(C)nc(O)c(N(C)C)c1C(=O)c1cccc(/C(C)=C(\C)C#N)c1,,,,,,,,20 nM,,120 nM,1580 nM,,,,6 nM,1580,
CCOC(=O)/C=C/c1cccc(C(=O)c2c(CC)c(C)nc(O)c2N(C)C)c1,,,,,,,,10 nM,,150 nM,150 nM,,,,3 nM,3160,
CCc1c(C)nc(O)c(N(C)C)c1Cc1cc(Cl)cc(Cl)c1,,310 nM,200 nM,500 nM,500 nM,50 nM,,20 nM,,160 nM,630 nM,,,700 nM,8 nM,3980,
CCc1c(C)nc(O)c(N(C)C)c1Cc1cccc(C(F)(F)F)c1,,,,,,,,390 nM,,30 nM,5010 nM,,,,10 nM,10000,
CCc1c(C)nc(O)c(N(C)C)c1C(=O)c1cc(Cl)cc(Cl)c1,10 nM,500 nM,40 nM,150 nM,60 nM,8 nM,10 nM,10 nM,10 nM,30 nM,310 nM,10 nM,3 nM,630 nM,2 nM,5010,
CCc1c(C)nc(O)c(N(C)C)c1C(=O)c1cccc([N+](=O)[O-])c1,,,,,,,,20 nM,,200 nM,3160 nM,,,,2 nM,39600,

Compound,IC50 [1],IC50 [2],IC50 [3],IC50 [4],IC50 [5],IC50 [6],IC50 [7],IC50 [8],IC50 [9],IC50 [10],IC50 [11],IC50 [12],IC50 [13],IC50 [14],IC50 [15],Selectivity index [16],IC50 [17]
O=C1Nc2ccc(Cl)cc2[C@@](C#CC2CC2)(C(F)(F)F)O1 [EFAVIRENZ],2 nM,10000 nM,150 nM,40 nM,20 nM,40 nM,6 nM,40 nM,5 nM,2 nM,150 nM,10 nM,250 nM,150 nM,,,40 nM
CCOC(=O)/C=C/C=C/c1cccc(C(=O)c2c(CC)c(C)nc(O)c2N(C)C)c1,,,,,,,,40 nM,,200 nM,630 nM,,,,5 nM,398,
CCc1c(C)nc(O)c(N(C)C)c1C(=O)c1cccc(CC#N)c1,,,,,,,,6 nM,,120 nM,1000 nM,,,,1 nM,31600,
CCc1c(C)[nH]c(=O)c(N(C)C)c1Cc1cc(C)cc(C)c1,,,,790 nM,,50 nM,10 nM,30 nM,,100 nM,250 nM,60 nM,,,8 nM,12600,40 nM
CCc1c(C)nc(O)c(N(C)C)c1Cc1cccc(OC)c1,,,,,,,,100 nM,,320 nM,310 nM,,,,4 nM,12600,
CCc1c(C)nc(O)c(N(C)C)c1C(=O)c1cccc(/C=C/c2cccnc2)c1,,,,,,,,20 nM,,60 nM,150 nM,,,,3 nM,3160,
Cc1ccnc2c1NC(=O)c1cccnc1N2C1CC1 [NEVIRAPINE],50 nM,,500 nM,40 nM,20 nM,310 nM,310 nM,,190 nM,10000 nM,100000 nM,,40 nM,130 nM,30 nM,,
CCc1c(C)nc(O)c(N(C)C)c1Cc1ccccc1Cl,,,,,,,,390 nM,,200 nM,790 nM,,,,6 nM,15900,
CCc1c(C)nc(O)c(N(C)C)c1C(=O)c1cccc(/C=C\C#N)c1,,,,,,,,3 nM,,10 nM,40 nM,,,,4 nM,25100,
CCc1c(C)nc(O)c(N(C)C)c1Cc1cn(C)c2ccccc12,,,,,,,,390 nM,,310 nM,250 nM,,,,30 nM,2510,
CCc1c(C)nc(O)c(N(C)C)c1C(=O)c1cccc(CC(C)C#N)c1 (stereo not given),,,,,,,,50 nM,,500 nM,1990 nM,,,,8 nM,12600,
CCc1c(C)nc(O)c(N(C)C)c1Cc1cccnc1,,,,,,,,390 nM,,1000 nM,3980 nM,,,,10 nM,6310,
CCc1c(C)nc(O)c(N(C)C)c1C(=O)c1cccc(C(C)C#N)c1 (stereo not given),,,,,,,,8 nM,,120 nM,250 nM,,,,3 nM,31600,
CCc1c(C)nc(O)c(N(C)C)c1C(=O)c1ccc(OC)c(C)c1,,,,,,,,1580 nM,,100000 nM,100000 nM,,,,70 nM,200,
CCc1c(C)nc(O)c(N(C)C)c1C(=O)c1cccs1,,,,,,,,310 nM,,3980 nM,100000 nM,,,,10 nM,6310,
CCc1c(C)nc(O)c(N(C)C)c1C(=O)c1cccc(N)c1,,,,,,,,500 nM,,10000 nM,10000 nM,,,,10 nM,2510,
CCc1c(C)nc(O)c(N(C)C)c1C(=O)c1cccc(/C=C/c2cnccn2)c1,,,,,,,,50 nM,,70 nM,200 nM,,,,20 nM,3960,
